The source of these data is paper PMC11292830 (ACS Omega, 2024).

The nature of data set [1]: FRET assay in solution of Cy3- and Cy5-labeled peptides. It is filed as physicochemical. The note with it: 100 nM Cy3-labeled plus 100 nM Cy5-labeled peptide in PBS, excitation of Cy3 at 490 nm, microplate reader, n = 3.
Data set [2] is described as follows: Differential scanning calorimetry of the oligomers. In kind it is physicochemical. The conditions noted are these: DSC, 10 mg/mL in 20 mM Tris-HCl pH 7.5, 100 mM NaCl, 4 to 110 °C at 1 °C/min, 3 atm, first scan. A general note: Differential scanning calorimetry records heat flow against a reference as temperature is scanned.
Data set [3] is described as follows: Native mass spectrometry of oligomeric state. In kind it is physicochemical. The conditions noted are these: 50 mM ammonium acetate (pH 6.9), native ESI-MS, column bypassed. A digest of the protocol:
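Intact-mass LC/MS on a QTof instrument fed by UHPLC, with the column bypassed to capture the full oligomer profile. Test compound was in 50 mM ammonium acetate (pH 6.9) under native conditions. Electrospray in positive ionization mode; source temperature 300 °C; ion spray voltage 5500 V. Spectra were inspected over the expected regions for larger oligomers.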

For data set [4] the following is noted: cited from earlier work.

Bridges are numbered along the chain shown (N, C = ends). Where no end group is shown, it is not given here.

For “LKKLCLKLKKLCKLAG (disulfide 5-12 (inferred)) [LK-3]”, in data set [1], the FRET efficiency is reported as 0.36. The “melting temperature (Tm2)” value in data set [2] was found to be 63.8 °C. Also, in data set [3], the “oligomeric state by native mass spectrometry” value is recorded as “prefers to form oligomers”. Besides, the “molecularity of the oligomer by SEC-MALS” value in data set [4] is given as “tetramer of dimers”.
